Hits are enriched below; roughly 2.2% of the tested compounds scored in any of these assays.
FLuc inh counter – counter-screen for luciferase assay inhibitors: firefly luciferase inhibition; P08659; ATPLite firefly luciferase biochemical luminescence, 10 min; inhibition, % at 10 µM; hit rate 1.5% among 200,000; AID 1006;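 active means inhibition above about 50% when tested at 10 µM, limit read from the data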
PPC-1+TRAIL kill – PPC-1 cancer cell killing with TRAIL present; PPC-1 cells + TRAIL, ATPLite viability luminescence; cell killing (% activity), % at 4 µM or 5 µM; AID 1443; hit rate 0.41% among 220,000;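 active means cell killing above 50% in the first pass at 4 µM, then a duplicate retest at 5 µM averaging 50% or more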;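 further: plate controls were cells with TRAIL plus DMSO for no effect and medium-only wells lacking cells for full effect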
FLuc act counter – firefly luciferase counter-screen for stimulation assays. P08659. ATPlite luciferase biochemical, luminescence, 10 min; 0 = ATP-free wells, 1 = DMSO control. activation factor at 10 µM. 200,000 tested, under 10 active;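 active means luciferase activation factor, scaled between plate controls, of at least 2 with compound at 10 µM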
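System: Luciferase/luciferin detection reagent, cell-free biochemical luciferase assay | Medium: PBS buffer for ATP | Dosing: Test compounds dosed from 2 mM stocks in 100% DMSO | Timing: 10 min at ambient temperature | Signal: Luminescence measurement of luciferase light output | Evaluation: Luciferase activation, seen as luminescence increase over controls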
Wee1 degr inh – inhibitors of human Wee1 degradation. hit rate 1.2% among 220,000. HeLa Luc-Wee1K328M stability, luciferase luminescence; 100% = proteasome inhibitor MG132 effect. P30291. AID 1321. reporter increase, % at 5 µM;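 active means activation above the mean of all tested compounds plus 3 SD, set per screening run, cut at about 8.8% in these data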;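 further: cells exposed to compound for 20 h before luminescence read; 0% = DMSO alone and 100% = MG132 at 30 µM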
TRAIL sens C8 – caspase-8 TRAIL sensitization; hit rate 1% among 360,000; NB7+C8 cells + TRAIL, ATPlite viability luminescence; AID 624354; inhibition (viability loss, TRAIL sensitization), % at 10 µM;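 active means compounds causing at least 50% loss of cell viability in the single-dose screen, relative to plate controls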
PKD1 inh – blocks activity of human protein kinase D1; Q15139; PKD1 kinase fluorescence polarization assay; inhibition, % (test concentration not listed); hit rate 0.056% among 200,000; in the data active means inhibition above about 50%
Target sequence (Q15139 whole entry, looked up): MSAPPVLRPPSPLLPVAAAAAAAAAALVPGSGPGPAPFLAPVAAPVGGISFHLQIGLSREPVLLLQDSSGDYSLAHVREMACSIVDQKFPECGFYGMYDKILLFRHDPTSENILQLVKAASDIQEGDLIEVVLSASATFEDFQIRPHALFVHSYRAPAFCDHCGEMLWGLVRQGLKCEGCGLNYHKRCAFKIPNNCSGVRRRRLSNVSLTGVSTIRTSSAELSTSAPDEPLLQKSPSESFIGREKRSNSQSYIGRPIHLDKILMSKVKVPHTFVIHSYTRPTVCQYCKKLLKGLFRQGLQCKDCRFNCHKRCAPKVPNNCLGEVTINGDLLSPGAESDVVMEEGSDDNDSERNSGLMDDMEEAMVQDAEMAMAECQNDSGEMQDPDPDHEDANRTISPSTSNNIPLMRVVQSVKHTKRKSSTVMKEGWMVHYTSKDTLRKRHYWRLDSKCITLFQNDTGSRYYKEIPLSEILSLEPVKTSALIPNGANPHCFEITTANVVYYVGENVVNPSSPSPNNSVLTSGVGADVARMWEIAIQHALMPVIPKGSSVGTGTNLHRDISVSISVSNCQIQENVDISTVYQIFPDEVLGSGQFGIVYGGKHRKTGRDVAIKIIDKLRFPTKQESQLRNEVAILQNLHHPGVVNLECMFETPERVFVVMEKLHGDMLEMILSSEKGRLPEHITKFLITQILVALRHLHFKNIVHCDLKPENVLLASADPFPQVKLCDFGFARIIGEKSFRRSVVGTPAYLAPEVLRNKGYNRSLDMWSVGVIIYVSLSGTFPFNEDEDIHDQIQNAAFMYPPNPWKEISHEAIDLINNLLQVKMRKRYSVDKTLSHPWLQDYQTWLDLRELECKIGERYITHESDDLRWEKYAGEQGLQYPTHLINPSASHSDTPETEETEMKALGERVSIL
An asterisk follows results filed as active; x = no result shown.

SMILES | FLuc inh counter | PPC-1+TRAIL kill | FLuc act counter | Wee1 degr inh | TRAIL sens C8 | PKD1 inh
O=C(Cc1cccs1)N/N=C/c1ccccc1 | x | 11.0 | x | -2.6 | -8.8 | x
O=C(Cc1ccccc1)Nc1nnc(SCC(=O)NC2CCCC2)s1 | -3.3 | 15.5 | 1 | -2.6 | -3.4 | 5.2
Cc1ccc(CNC(=O)c2ccc(N3CCC4(CC3)CC(c3ccccc3)=NO4)c(N)c2)cc1 | x | x | x | x | -9.7 | x
CCOC(=O)N1CCN(C2=C(NS(=O)(=O)c3ccc(C)cc3)C(=O)c3ccccc3C2=O)CC1 | x | x | x | x | 52.8* | x
O=C(NCCCN1CCOCC1)/C(=C/c1ccc(-c2cccc([N+](=O)[O-])c2)o1)NC(=O)c1ccccc1 | x | x | x | x | -1.8 | x
CC(=O)c1ccc(NC(=O)Nc2ccc3c(c2)nc(C)n3C)cc1 | 8.4 | -1.3 | 0.9 | 1.4 | 4.2 | -1.1
CC1N/C(=C\C(=O)c2ccccc2)N(O)C1(C)C (configuration not stated) | 63.3* | 10.6 | 0.4 | -0.9 | 24.4 | -7.6
O=C1c2ccccc2C(=O)C1(CO)c1ccc(OC(F)F)cc1 | x | x | x | x | 79.0* | x
COCCOC(=O)c1[nH]c2c(c1C)C(=O)C(C(=O)OC)C(C)C2 (configuration not stated) | 54.4* | 31.3 | 0.5 | 3.8 | 29.0 | -3.3
CCOC(=O)c1nnn(-c2nonc2N)c1-c1ccc(Br)cc1 | -8.7 | 31.9 | 1.1 | 9.5* | -6.8 | -5.3
O=[N+]([O-])c1ccc(O)c(C=Nc2ccc3c(c2)OCO3)c1 | x | 5.4 | x | -0.4 | -7.4 | x
O=C(N/N=C/c1ccc2cccnc2c1)c1ccco1 | 87.9* | 34.0 | 0.1 | 1.2 | 61.2* | -3.7
CC1=NN(C(=O)COc2cc(C)ccc2C(C)C)C(O)(c2ccccc2)C1 (configuration not stated) | x | 1.8 | x | 10.7* | 0.4 | x
CCn1ncc(S(=O)(=O)N2CCN(c3cccc(OC)c3)CC2)c1C | x | x | x | x | 13.8 | x
Cc1cc(C(=O)CSc2n[nH]c(N)n2)c(C)n1-c1cccc(F)c1 | 13.1 | 19.0 | 0.9 | 2.6 | 15.3 | -3.8
CC[C@H]1CN2CCc3cc(OC)c(OC)cc3C2C[C@@H]1C[C@H]1NCCc2cc(OC)c(OC)cc21 (some centres not stated) | x | x | x | x | 55.8* | x
O=C(/C=C/c1ccc2c(c1)OCO2)c1ccc(O)cc1O | x | x | x | x | 10.4 | x
CC(C)(C)OC(=O)NCCCC[C@H](NC(=O)c1nc[nH]c1C(=O)NC(c1ccccc1)c1ccccc1)C(=O)OC(C)(C)C | -1.4 | 5.2 | 1 | -0.7 | 53.3* | -7.4
CCCCCCc1cc2cc(C(N)=O)c(=N)oc2cc1O | 6.5 | 0.1 | 0.9 | -0.8 | x | 3.0
C=CCOc1ccc(/C=C/C(C)=N\O)cc1 | 60.9* | 30.9 | 0.4 | -1.6 | 61.1* | -5.5
CC(Sc1nnc(Cc2ccccc2)o1)C(=O)NC1(C#N)CCCCC1 (configuration not stated) | x | x | x | x | -12.3 | x
CC(=O)c1cccc(NC2c3ccccc3C(=O)N2Cc2ccc3c(c2)OCO3)c1 (configuration not stated) | -6.8 | 20.7 | 1.1 | 9.1* | -3.0 | 4.4
COc1ccc(C2/C=C\CN(C(=O)NC(C)C)CC(=O)N2Cc2ccc(F)cc2)cc1 (configuration not stated) | x | 17.0 | x | x | -11.8 | x
Cc1ccccc1OCc1ccc(C(=O)N2CCOCC2)o1 | x | x | x | x | 0.9 | x
Cc1ccnc(NC(=O)C(C)N2C(=O)c3ccccc3S2(=O)=O)c1 (configuration not stated) | x | x | x | x | -42.9 | x
SMILES | FLuc inh counter | PPC-1+TRAIL kill | FLuc act counter | Wee1 degr inh | TRAIL sens C8 | PKD1 inh
O=C1/C(=C\c2cccnc2)Sc2ccccc21 | 60.5* | 24.4 | 0.4 | -1.9 | -12.4 | 0.8
CC[C@@]1(C(=O)OC)N[C@H](CN(C)S(=O)(=O)c2ccc(F)cc2)[C@@H]2C(=O)N(C)C(=O)[C@@H]21 | x | x | x | x | -6.3 | x
CC[C@]1(C(=O)OC)[C@H]2C(=O)N(Cc3ccccc3)C(=O)[C@H]2[C@H]2CN(C)C(=NC)N21 | x | x | x | x | -14.6 | x
O=[N+]([O-])c1ccc(S(=O)(=O)Nc2cccc(-c3ccc(N4CCOCC4)nn3)c2)cc1 | x | x | x | x | 50.7* | x
COc1cccc(CN2CCN(Cc3ccc(C#CC(C)(C)O)s3)CC2CCO)c1 (configuration not stated) | -3.1 | 6.2 | 1 | 10.1* | -0.7 | -0.2
COC(=O)[C@]12CCCCC=C1N(CCc1ccc(OC)c(OC)c1)C(=O)[C@H](CC(=O)N1CCN(C(=O)c3ccco3)CC1)C2 | x | x | x | x | -4.2 | x
Cc1nn(CCCC(=O)NCCc2ccc(Cl)cc2)c(=O)c2nn(-c3ccccc3)c(C)c12 | x | x | x | x | 0.8 | x
CNc1nc(N/N=C/c2cc([N+](=O)[O-])ccc2F)nc(Nc2ccccc2)n1 | x | x | x | x | 57.6* | x
CCc1nc(NCC2CCCO2)c(C#N)c2c1COC(C)(C)C2 (configuration not stated) | 0.0 | -0.7 | 1 | -0.6 | -6.8 | -6.8
CCN(CC)c1ccc(C(=O)NNC(=O)CCl)cc1 | 1.4 | 5.4 | 1 | 8.4 | 5.1 | -2.5
CCOC(=O)c1ccc(NC(=O)Nc2ccc(F)cc2)cc1 | -3.1 | -7.4 | 1 | 10.1* | 1.0 | 5.4
C/C(=N\NC(=O)c1ccc(Cl)cc1)c1cccnc1 | x | x | x | x | 33.2 | x
CCCn1c(N)c(N(CCOC)C(=O)CSCC(=O)Nc2ccc(OC)cc2)c(=O)[nH]c1=O | x | x | x | x | 3.9 | x
CCOC(=O)c1cccc(NS(=O)(=O)c2cnc[nH]2)c1 | 4.3 | 7.7 | 1 | -1.6 | -16.8 | 0.4
O=C(Nc1nnc(COc2ccc(Cl)cc2)s1)c1ccco1 | -2.7 | -2.1 | 1 | 9.8* | -1.9 | 7.9
O=C(CN1C(=O)NC(CCc2ccccc2)C1=O)NC1CC1 (configuration not stated) | -4.1 | 20.1 | 1 | 10.7* | -3.7 | -0.8
CN1/C(=C/C2CC(=O)NC2=O)C(C)(C)c2ccccc21 (configuration not stated) | 0.6 | 13.8 | 1 | 13.0* | -13.2 | 1.9
N#CC1CC(c2ccccc2)Nc2cc(Cl)ccc2N1 (configuration not stated) | x | 35.7 | x | 3.7 | 16.5 | x
CN(C(=O)COC(=O)c1cc(NS(=O)(=O)c2cc([N+](=O)[O-])ccc2Cl)ccc1O)C1CCCCC1 | -1.4 | -4.3 | 1 | -0.6 | 16.4 | -6.5
Cc1ccc2nc(-c3ccc(SCC(=O)N4CCc5ccccc54)nc3)[nH]c2c1 | 78.0* | 55.8* | 0.2 | -1.2 | 65.4* | -13.9
CSc1ccc(-c2ccco2)nn1 | 27.3 | 0.8 | 0.7 | 0.9 | 14.7 | -3.3
COCCCNC(=S)N/N=C/c1ccc2c(c1)OCO2 | x | 1.3 | x | 0.8 | -7.0 | x
CC1(C)Cc2nc3sc(C(=O)NCCCO)c(N)c3cc2CS1 | 11.7 | 22.0 | 0.9 | 3.4 | 0.4 | -2.6
CSCCC(NS(=O)(=O)c1cccc(C(F)(F)F)c1)C(=O)N(C)CCOc1ccc(Cl)cc1 (configuration not stated) | x | x | x | x | 26.9 | x
CCOc1c(C)cnc2c1c(=O)n(Cc1ccccc1F)c(=O)n2C | x | x | x | x | -12.4 | x
Cc1cc(C)n(/N=C/c2ccccc2O)c(=O)c1 | -2.3 | 17.4 | 1 | 3.2 | 6.8 | 7.9
CC(C)(C)OC(=O)C[C@@H]1C/C=C\C[C@@H](CC(=O)N[C@@H](CO)Cc2ccccc2)C(=O)NC[C@@H](c2ccccc2)OC1=O | x | x | x | x | -8.7 | x
CCOc1ccc(OCc2cccc(C(=O)N3CCCC3)c2)cc1 | 43.0 | 28.3 | 0.6 | -2.9 | 26.0 | 3.0
Clc1ccc(OCc2cc(-c3ccccc3)no2)c(Cl)c1 | 51.4* | 25.6 | 0.5 | -2.1 | 43.7 | 6.2
COc1ccc(-n2ncc3c(NC(C)C)ncnc32)cc1 | 77.0* | 46.9 | 0.2 | -1.6 | 41.6 | 8.5

Source: PubChem BioAssay (several laboratories)
